The source of these data is ChEMBL document CHEMBL2203183, “Synthesis of N-phenyl-N-(3-(piperidin-1-yl)propyl)benzofuran-2-carboxamides as new selective ligands for sigma receptors” (Bioorg Med Chem, 2012).

Assay [1] is described as follows: Displacement of [3H]DTG from sigma 2 receptor in rat PC12 cell membrane after 2 hrs by scintillation counting. Type of assay: cell membranes. Particulars: pc-12. (Displacement assays read how much labelled ligand stays bound in the presence of the test substance.)
The target of assay [2] is D(3) dopamine receptor (Homo sapiens) (UniProt P35462). The assay is described as follows: Displacement of [3H]N-methylspiperone from dopamine D3 receptor at 10 uM after 1.5 hrs by scintillation counting analysis.
In assay [3] the target is T1, Muscarinic acetylcholine receptor M4 (Homo sapiens, UniProt P08173).
T1 sequence (P08173 whole entry): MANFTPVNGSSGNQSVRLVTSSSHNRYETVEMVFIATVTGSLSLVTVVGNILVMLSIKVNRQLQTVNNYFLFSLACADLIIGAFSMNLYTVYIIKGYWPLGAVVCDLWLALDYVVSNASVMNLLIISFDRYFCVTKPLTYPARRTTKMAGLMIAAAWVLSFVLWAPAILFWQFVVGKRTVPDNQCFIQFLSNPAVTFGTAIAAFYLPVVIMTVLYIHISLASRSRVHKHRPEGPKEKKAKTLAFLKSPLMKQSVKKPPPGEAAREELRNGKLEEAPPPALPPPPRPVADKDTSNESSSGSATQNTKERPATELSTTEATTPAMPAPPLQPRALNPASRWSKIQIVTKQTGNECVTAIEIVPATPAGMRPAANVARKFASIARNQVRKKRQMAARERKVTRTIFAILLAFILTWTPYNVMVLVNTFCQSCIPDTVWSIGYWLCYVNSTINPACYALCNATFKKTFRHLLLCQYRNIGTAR
The assay is described as follows: Displacement of [3H]QNB from human recombinant M4 receptor after 1.5 hrs by scintillation counting analysis. In outline:
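Membranes from transiently or stably transfected cell lines, run through the NIMH-PDSP program. [3H]QNB was the radioligand and atropine the reference. […] Competition curves were fitted to a three-parameter logistic to give IC50, converted to Ki by Cheng-Prusoff.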

Assay [4] addresses Sigma non-opioid intracellular receptor 1 (Rattus norvegicus) (UniProt Q9R0C9). In words: Displacement of [3H](+)-pentazocine from sigma 1 receptor in rat brain membrane at 10 uM after 2.5 hrs by scintillation counting. Type of assay: cell membranes.
For assay [5], the target named is 5-hydroxytryptamine receptor 2A (Homo sapiens) (UniProt P28223). The assay is described as follows: Displacement of [3H]ketanserin from human recombinant 5-HT2A receptor at 10 uM after 1.5 hrs by scintillation counting analysis. In outline: (§1)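 NIMH-PDSP primary screen using membranes from transiently or stably transfected cell lines (e.g., HEK293, COS, CHO, NIH3T3). Compound at 10 μM final. Reference compounds: chlorpromazine (5-HT2A), methysergide (5-HT2B), LY278584 (5-HT3), oxymetazoline (α2A), prazosin (α2C), atropine (M4). Mean % inhibition of radioligand specific binding, N = 4.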

In assay [6] the target is T2, 5-hydroxytryptamine receptor 3A (Homo sapiens) (UniProt P46098).
T2 sequence (whole entry): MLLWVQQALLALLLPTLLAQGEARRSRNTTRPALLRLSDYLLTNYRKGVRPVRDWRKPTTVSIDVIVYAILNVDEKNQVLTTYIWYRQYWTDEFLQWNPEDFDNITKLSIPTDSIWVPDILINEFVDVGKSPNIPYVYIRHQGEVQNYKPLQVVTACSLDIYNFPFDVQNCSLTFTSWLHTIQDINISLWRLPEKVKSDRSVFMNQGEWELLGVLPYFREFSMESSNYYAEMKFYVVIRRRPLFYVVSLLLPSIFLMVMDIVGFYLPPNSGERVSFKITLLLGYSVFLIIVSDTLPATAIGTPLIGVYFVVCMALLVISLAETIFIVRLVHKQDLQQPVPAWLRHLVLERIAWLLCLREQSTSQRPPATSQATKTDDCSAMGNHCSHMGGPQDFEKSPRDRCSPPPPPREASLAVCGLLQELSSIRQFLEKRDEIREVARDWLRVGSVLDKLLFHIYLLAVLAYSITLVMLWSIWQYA
The assay is described as follows: Displacement of [3H]LY278584 from human recombinant 5-HT3 receptor at 10 uM after 1.5 hrs by scintillation counting analysis. The essentials:
as §1

Assay [7] addresses T3, Muscarinic acetylcholine receptor M4 (Homo sapiens) (UniProt P08173).
T3 sequence (whole entry): T1 sequence (P08173 whole entry)
The assay is described as follows: Displacement of [3H]QNB from human recombinant M4 receptor at 10 uM after 1.5 hrs by scintillation counting analysis. In outline:
as §1

Assay [8] has as its target T4, Alpha-2C adrenergic receptor (Homo sapiens) (UniProt P18825).
T4 sequence (whole entry): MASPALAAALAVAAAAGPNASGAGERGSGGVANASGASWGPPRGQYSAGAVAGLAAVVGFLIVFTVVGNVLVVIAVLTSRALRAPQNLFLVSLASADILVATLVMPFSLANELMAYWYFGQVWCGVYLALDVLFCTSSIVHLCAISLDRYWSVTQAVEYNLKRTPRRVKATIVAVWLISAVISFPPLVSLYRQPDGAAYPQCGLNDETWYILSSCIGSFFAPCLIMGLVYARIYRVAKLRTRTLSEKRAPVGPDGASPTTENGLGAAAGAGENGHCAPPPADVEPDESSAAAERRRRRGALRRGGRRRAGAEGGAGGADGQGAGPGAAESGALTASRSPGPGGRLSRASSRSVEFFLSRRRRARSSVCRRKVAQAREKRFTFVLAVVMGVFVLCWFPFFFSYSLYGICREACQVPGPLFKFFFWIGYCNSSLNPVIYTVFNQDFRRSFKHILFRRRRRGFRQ
The assay is described as follows: Displacement of [3H]clonidine from alpha2C adrenergic receptor at 10 uM after 40 mins by scintillation counting analysis. The essentials:
as §1

Assay [9] concerns the target 5-hydroxytryptamine receptor 2B (Homo sapiens) (UniProt P41595). The assay is described as follows: Displacement of [3H]LSD from human recombinant 5-HT2B receptor at 10 uM after 1.5 hrs by scintillation counting analysis. In outline: as §1
A further assay has as its system PC-12. In words: Displacement of [3H]DTG from sigma 2 receptor in rat PC12 cell membrane at 10 uM after 2 hrs by scintillation counting. Type of assay: cell membranes.
Assay [10] has as its target T5, Alpha-2A adrenergic receptor (Homo sapiens) (UniProt P08913).
T5 sequence (whole entry): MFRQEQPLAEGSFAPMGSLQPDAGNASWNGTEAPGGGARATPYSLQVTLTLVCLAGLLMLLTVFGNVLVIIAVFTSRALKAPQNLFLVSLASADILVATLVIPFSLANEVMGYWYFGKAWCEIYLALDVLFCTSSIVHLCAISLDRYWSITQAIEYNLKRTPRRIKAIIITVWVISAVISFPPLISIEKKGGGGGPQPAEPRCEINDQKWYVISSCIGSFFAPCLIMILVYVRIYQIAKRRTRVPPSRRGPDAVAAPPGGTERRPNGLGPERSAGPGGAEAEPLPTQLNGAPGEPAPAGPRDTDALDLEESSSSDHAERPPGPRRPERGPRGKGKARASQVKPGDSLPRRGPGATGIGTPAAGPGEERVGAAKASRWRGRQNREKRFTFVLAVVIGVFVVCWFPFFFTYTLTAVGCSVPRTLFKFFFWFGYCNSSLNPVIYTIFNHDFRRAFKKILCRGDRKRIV
The assay is described as follows: Displacement of [3H]clonidine from alpha2A adrenergic receptor at 10 uM after 40 mins by scintillation counting analysis.

pKi: −log10 of the molar value.

Sequence of 5-hydroxytryptamine receptor 2A (Homo sapiens) (P28223 whole entry): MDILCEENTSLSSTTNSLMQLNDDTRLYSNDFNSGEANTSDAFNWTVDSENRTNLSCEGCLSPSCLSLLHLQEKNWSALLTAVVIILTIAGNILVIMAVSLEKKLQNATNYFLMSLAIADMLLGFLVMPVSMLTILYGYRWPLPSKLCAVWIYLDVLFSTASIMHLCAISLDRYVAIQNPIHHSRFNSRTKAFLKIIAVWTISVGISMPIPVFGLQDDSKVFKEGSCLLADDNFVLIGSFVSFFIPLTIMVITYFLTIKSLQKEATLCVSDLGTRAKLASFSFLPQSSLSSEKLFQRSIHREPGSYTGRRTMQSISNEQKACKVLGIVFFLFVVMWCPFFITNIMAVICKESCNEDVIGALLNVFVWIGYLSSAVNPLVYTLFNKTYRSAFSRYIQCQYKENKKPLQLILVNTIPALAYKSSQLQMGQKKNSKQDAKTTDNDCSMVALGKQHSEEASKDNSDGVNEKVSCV
Sequence of 5-hydroxytryptamine receptor 2B (Homo sapiens) (P41595 whole entry): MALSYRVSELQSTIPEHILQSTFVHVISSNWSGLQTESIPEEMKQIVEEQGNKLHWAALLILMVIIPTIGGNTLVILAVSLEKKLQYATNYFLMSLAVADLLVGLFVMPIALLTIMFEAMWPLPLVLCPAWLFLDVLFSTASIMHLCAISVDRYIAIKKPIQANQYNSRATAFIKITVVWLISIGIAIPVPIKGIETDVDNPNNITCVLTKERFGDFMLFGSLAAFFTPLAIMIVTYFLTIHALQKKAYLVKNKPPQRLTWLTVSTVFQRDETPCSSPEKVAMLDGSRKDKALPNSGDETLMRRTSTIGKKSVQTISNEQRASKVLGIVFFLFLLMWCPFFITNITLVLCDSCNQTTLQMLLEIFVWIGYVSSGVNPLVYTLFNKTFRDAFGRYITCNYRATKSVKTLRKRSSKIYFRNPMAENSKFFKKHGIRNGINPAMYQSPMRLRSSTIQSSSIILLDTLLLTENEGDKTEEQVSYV
Sequence of Sigma non-opioid intracellular receptor 1 (Rattus norvegicus) (Q9R0C9 whole entry): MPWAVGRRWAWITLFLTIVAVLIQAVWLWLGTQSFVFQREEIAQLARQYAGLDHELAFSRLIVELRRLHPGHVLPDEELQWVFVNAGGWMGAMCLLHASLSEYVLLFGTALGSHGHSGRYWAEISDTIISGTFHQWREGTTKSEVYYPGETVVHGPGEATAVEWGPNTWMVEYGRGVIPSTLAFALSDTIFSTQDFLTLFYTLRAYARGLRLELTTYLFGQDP
Sequence of D(3) dopamine receptor (Homo sapiens) (P35462 whole entry): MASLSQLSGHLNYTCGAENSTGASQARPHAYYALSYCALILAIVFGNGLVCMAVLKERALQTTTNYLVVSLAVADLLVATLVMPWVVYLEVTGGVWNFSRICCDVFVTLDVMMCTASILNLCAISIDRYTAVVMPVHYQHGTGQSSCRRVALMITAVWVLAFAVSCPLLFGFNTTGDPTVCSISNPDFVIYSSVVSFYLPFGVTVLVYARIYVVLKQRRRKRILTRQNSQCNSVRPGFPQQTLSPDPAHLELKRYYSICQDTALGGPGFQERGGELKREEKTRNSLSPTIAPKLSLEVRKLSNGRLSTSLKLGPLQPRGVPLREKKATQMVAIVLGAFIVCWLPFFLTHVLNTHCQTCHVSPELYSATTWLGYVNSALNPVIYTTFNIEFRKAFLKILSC

A word on the pKi: it is −log10 of the Ki, conventionally taken in molar units. The term inhibition denotes the percentage by which the read-out fell short of the control. As to `COc1ccc2c(C)c(C(=O)N(CCCN3CCCCC3)c3ccccc3)oc2c1`, the pKi in assay [1] was 7.39; in [3] it was below 5.00. Besides, the inhibition in assay [2] was 40.6%; in [4], 97.7%; in [5], 61.2%; in assay [6] it was 7.3%; in assay [7], 68.4%; in [8], 49%. The inhibition in assay [9] stood at 93.9%; in the assay on PC-12 it was 88.5%.
`Cc1c(C(=O)N(CCCN2CCCCC2)c2ccccc2)oc2ccccc12` gave a pKi in assay [1] of 7.80. Further, the inhibition came out at 18.1% in assay [5]; 2.9% in assay [6]; 43.1% in assay [7]; 77.7% in assay [10]; 61.9% in assay [8]; 69.2% in assay [9]. Moreover, the inhibition in the assay on PC-12 was 93.5%.
Consider `COc1cc2oc(C(=O)N(CCCN3CCCCC3)c3ccccc3)c(C)c2cc1OC`, for which, in assay [1], the pKi was 6.28. For the same compound, the inhibition was determined as 38.8% in [2]; 99.8% in assay [4]; 76.6% in assay [5]; 64.2% in [6]; 54.4% in assay [7]; 78.9% in assay [8]. Moreover, the inhibition was 43.8% in assay [9] and 81.4% with PC-12.
